Source: ChEMBL document CHEMBL4376884, “Toward a Rational Design of Polyamine-Based Zinc-Chelating Agents for Cancer Therapies” (J Med Chem, 2020)
Active and inactive are the calls of the source. The calls are words filed in the database; no cut-off is given here.

How the values were obtained:
[1] = system: Jurkat; experiment: Antiproliferative activity against human Jurkat cells assessed as reduction in cell viability at 10 uM incubated for 48 hrs by cell titer-glo assay; type: functional, cell-based
In short: (§1)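 Cells plated and treated 24 h later with 10 µM compound for 48 h; viable cells quantified by CellTiter-Glo ATP luminescence. Expressed as percentage of viable cells relative to untreated; mean ± SD of three independent experiments, each in triplicate.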

[2] = Metal chelating activity assessed as Zn2+-compound complex formation by measuring stability constant for ZnL(OH)2 in 0.15M NaCl at 298.1K by potentiometric titration analysis
In short: (§2)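 Glass-electrode potentiometric titration with an Ag/AgCl reference in saturated KCl. The electrode was calibrated as an [H+] probe against standardized HCl with CO₂-free NaOH, using Gran's method (pKw 13.73(1)). Range was pH 2.0–11.0, with metal and ligand at 1×10⁻³ to 5×10⁻³ M in 1:1 ratio. At least two curves per compound were merged and fitted with HYPERQUAD.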

[3] = system: LN-229; experiment: Metal chelating activity in human LN229 cells assessed as decrease in intracellular concentration of labile zinc ions by measuring reduction in zinquin-Zn2+ complex formation incubated for 12 hrs followed by incubation with fluorophore-zinquin for 30 mins by spectrofluorometric analysis; type: cell-based
In short: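 LN229 cells were treated 12 h, trypsinized, pelleted and checked by Trypan Blue. Then 6x10⁶ cells in 1 mL PBS were loaded with Zinquin 25 μM for 30 min at 37 °C in the dark. Fluorescence was read at ex 370/em 475 nm with a 400–600 nm scan, normalized to cell number, untreated set to 100; four independent experiments.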

[4] = Metal chelating activity assessed as Zn2+-compound complex formation at physiological pH 7.4 by quantum mechanical studies
In short: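 Zn2+ complexes modelled by DFT, B3LYP, gas phase. Basis set def2-SV(P), with MDF10 Stuttgart-Dresden effective core potential for Zn and Grimme dispersion correction. Vibrational frequencies and zero-point correction computed for each minimum.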

[5] = system: U-87 MG; experiment: Antiproliferative activity against human U87MG cells assessed as reduction in cell viability at 10 uM incubated for 48 hrs by cell titer-glo assay; type: functional, cell-based; conditions: U-87MG ATCC; in short: as §1
[6] = Metal chelating activity assessed as Zn2+-compound complex formation by measuring stability constant for ZnL in 0.15M NaCl at 298.1K by potentiometric titration analysis; in short: as §2
[7] = system: JeKo-1; experiment: Antiproliferative activity against human JeKo1 cells assessed as reduction in cell viability at 10 uM incubated for 48 hrs by cell titer-glo assay; type: functional, cell-based; in short: as §1
[8] = Metal chelating activity assessed as Zn2+-compound complex formation by measuring stability constant for ZnL(OH) in 0.15M NaCl at 298.1K by potentiometric titration analysis; in short: as §2
[9] = system: LN-229; experiment: Antiproliferative activity against human LN229 cells assessed as reduction in cell viability at 10 uM incubated for 48 hrs by cell titer-glo assay; type: functional, cell-based; in short: as §1
[10] = Metal chelating activity assessed as Zn2+-compound complex formation by measuring stability constant for ZnL(OH) using pre-Zn2+-complexed compound (ZnL) in 0.15M NaCl at 298.1K by potentiometric titration analysis; in short: as §2
[11] = Metal chelating activity assessed as Zn2+-compound complex formation by measuring stability constant for ZnL(OH)2 using pre-Zn2+-complexed compound (ZnL(OH)) in 0.15M NaCl at 298.1K by potentiometric titration analysis; in short: as §2
[12] = system: PC-3; experiment: Inhibition of colony formation in human PC3 cells at 30 uM incubated for 4 hrs by crystal violet staining based colony counting method; type: functional, cell-based
In short: (§3)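 LN229 and PC3 cells treated for 4 h with compound (10 µM) or with etoposide (30 µM positive control), washed, trypsinized and replated at 3000 cells per 60-mm plate. Colonies grown 7–10 days, fixed and stained with 0.5% crystal violet in 70% ethanol, and counted. Reported as percent of control; four independent experiments, each in duplicate.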

[13] = system: LN-229; experiment: Inhibition of colony formation in human LN229 cells at 30 uM incubated for 4 hrs by crystal violet staining based colony counting method; type: functional, cell-based; in short: as §3
[14] = Metal chelating activity assessed as Zn2+-compound complex formation by measuring stability constant for ZnL(OH) in 0.15M NaCl and hydroalcoholic solutions (H2O/EtOH 70:30) at 298.1K by potentiometric titration analysis; in short: as §2
[15] = Metal chelating activity assessed as Zn2+-compound complex formation by measuring stability constant for ZnL(OH)2 using pre-Zn2+-complexed compound (ZnL(OH)) in 0.15M NaCl and hydroalcoholic solutions (H2O/EtOH 70:30) at 298.1K by potentiometric titration analysis; in short: as §2
[16] = Metal chelating activity assessed as Zn2+-compound complex formation by measuring stability constant for ZnL in 0.15M NaCl and hydroalcoholic solutions (H2O/EtOH 70:30) at 298.1K by potentiometric titration analysis; in short: as §2
[17] = Metal chelating activity assessed as Zn2+-compound complex formation by measuring stability constant for ZnL(OH) using pre-Zn2+-complexed compound (ZnL) in 0.15M NaCl and hydroalcoholic solutions (H2O/EtOH 70:30) at 298.1K by potentiometric titration analysis; in short: as §2
[18] = Metal chelating activity assessed as Zn2+-compound complex formation by measuring stability constant for ZnH2L2 in 0.15M NaCl and hydroalcoholic solutions (H2O/EtOH 70:30) at 298.1K by potentiometric titration analysis
In short: (§4)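 Potentiometric titration at pH 2.0–11.0 with Ag/AgCl reference electrode. Glass electrode calibrated against HCl with CO2-free NaOH by Gran's method (pKw = 13.73). Metal and ligand each at 1×10⁻³ to 5×10⁻³ M, 1:1 molar ratio. At least two titration curves per compound, merged and fitted with HYPERQUAD to give stability constants.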

[19] = Metal chelating activity assessed as Zn2+-compound complex formation by measuring stability constant for ZnL(OH)2 in 0.15M NaCl and hydroalcoholic solutions (H2O/EtOH 70:30) at 298.1K by potentiometric titration analysis; in short: as §2
[20] = Metal chelating activity assessed as Zn2+-compound complex formation by measuring stability constant for ZnH2L using pre-Zn2+-complexed compound (ZnHL) in 0.15M NaCl at 298.1K by potentiometric titration analysis; in short: as §4
[21] = Metal chelating activity assessed as Zn2+-compound complex formation by measuring stability constant for ZnHL using pre-Zn2+-complexed compound (ZnL) in 0.15M NaCl at 298.1K by potentiometric titration analysis; in short: as §2
[22] = Metal chelating activity assessed as Zn2+-compound complex formation by measuring stability constant for ZnH2L in 0.15M NaCl at 298.1K by potentiometric titration analysis; in short: as §4
[23] = Metal chelating activity assessed as Zn2+-compound complex formation by measuring stability constant for ZnHL in 0.15M NaCl at 298.1K by potentiometric titration analysis; in short: as §2
[24] = system: DNA; experiment: Induction of DNA damage in human Z138 cells assessed as increase in gammaH2AX phosphorylation at Ser139 residue at 1 uM incubated for 4 hrs by Flow cytometry analysis; type: cell-based
In short: (§5)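 Z-138 and LN229 cells treated 4 h with 10 µM compound or 1 µM doxorubicin. Fixed in 3.7% formaldehyde on ice, permeabilized with 0.2% Triton X, stained with rabbit anti-pS139 H2A.X (1:400) and Alexa 555 secondary, then analysed by flow cytometry. Fold γH2AX fluorescence versus untreated; mean ± SD of three experiments.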

[25] = system: DNA; experiment: Induction of DNA damage in human LN229 cells assessed as increase in gammaH2AX phosphorylation at Ser139 residue at 1 uM incubated for 4 hrs by Flow cytometry analysis; type: cell-based; in short: as §5
[26] = system: Fibroblast; experiment: Cytotoxicity against human Fibroblast assessed as reduction in cell viability incubated for 48 hrs by cell titer-glo assay; type: cell-based
In short: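 Dose-response: cells plated, treated 24 h later for 48 h, then ATP measured by CellTiter-Glo luminescence. IC50 given as mean ± SD from three independent experiments, each in triplicate. Fibroblasts came from individuals. Cells were kept in RPMI or DMEM with 10% heat-inactivated FBS and penicillin/streptomycin at 37 °C, 5% CO2.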

| SMILES | log K [2] | Activity [4] | log K [6] | log K [8] | log K [10] | log K [11] | Activity [1] | Activity [3] | Activity [5] | Activity [7] | Activity [9] | also measured |
| --- | --- | --- | --- | --- | --- | --- | --- | --- | --- | --- | --- | --- |
| COc1cc([C@@H]2c3cc4c(cc3[C@@H](O[C@@H]3O[C@@H]5CO[C@@H](C)O[C@H]5[C@H](O)[C@H]3O)[C@H]3COC(=O)[C@H]23)OCO4)cc(OC)c1O | – | – | – | – | – | – | – | – | – | – | – | inhibition [12]: Active; inhibition [13]: Active |
| O=S(=O)(c1cccc2ccccc12)N(CCNCc1ccccn1)CCNCc1ccccn1 | -11.8 | – | 7.53 | -1.48 | -10 | -10.3 | Active | inactive | Active | Active | Active | – |
| O=C(NCCN(CCNC(=O)c1ccccn1)Cc1ccc2ccccc2c1)c1ccccn1 | – | Active | – | – | – | – | – | inactive | – | – | – | – |
| CN(CCNCc1ccncc1)CCNCc1ccncc1 | – | – | – | – | – | – | inactive | inactive | inactive | inactive | inactive | log K [14]: -2.6; log K [15]: -9.68; log K [16]: 6.57; log K [17]: -9.17; log K [18]: 24.3; log K [19]: -12.3 |
| CN(C)c1cccc2c(S(=O)(=O)N(CCNCc3ccccn3)CCNCc3ccccn3)cccc12 | -11.5 | Active | 8.38 | -1.17 | -9.55 | -10.4 | Active | inactive | Active | Active | Active | log K [20]: 4.5; log K [21]: 4.61; log K [22]: 17.5; log K [23]: 13 |
| O=S(=O)(c1cccc2cccnc12)N(CCNCc1ccccn1)CCNCc1ccccn1 | – | – | – | – | – | – | Active | – | – | Active | Active | – |
| COc1cccc2c1C(=O)c1c(O)c3c(c(O)c1C2=O)C[C@@](O)(C(=O)CO)C[C@@H]3O[C@H]1C[C@H](N)[C@H](O)[C@H](C)O1 | – | – | – | – | – | – | – | – | – | – | – | Activity [24]: Active; Activity [25]: Active |
| c1ccc(CN(CCN(Cc2ccccn2)Cc2ccccn2)Cc2ccccn2)nc1 | – | – | – | – | – | – | – | – | – | – | – | IC50 [26]: 6.7 µM |

Second part, led by results:

| log K [2] | Activity [4] | log K [6] | log K [8] | log K [10] | log K [11] | SMILES | Activity [1] | Activity [3] | Activity [5] | Activity [7] | Activity [9] | also measured |
| --- | --- | --- | --- | --- | --- | --- | --- | --- | --- | --- | --- | --- |
| -12.9 | 60.7% | 4.72 | -4.22 | -8.99 | -8.67 | c1ccc2cc(CN(CCNCc3ccncc3)CCNCc3ccncc3)ccc2c1 | inactive | inactive | inactive | inactive | inactive | – |
| -12.1 | 63.4% | 6.04 | -2.56 | -8.6 | -9.54 | c1cncc(CNCCN(CCNCc2cccnc2)Cc2ccc3ccccc3c2)c1 | inactive | inactive | inactive | inactive | inactive | log K [23]: 14.1 |
